Test results reported in ChEMBL document CHEMBL1144865, “N-aminoimidazole derivatives inhibiting retroviral replication via a yet unidentified mode of action” (J Med Chem, 2003).

Key:
[1] = tested on: MT4; test: Concentration that reduced the MT-4 cell viability by 50%.; format: functional, Homo sapiens
Procedure, shortened: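 Mock-infected MT-4 cells, run in parallel with the antiviral assay, were exposed to compound. Viability on day 5 was read by MTT colorimetry. The value is the concentration lowering viability by 50%. Averages ± SD from at least two independent experiments.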

[2] = tested on: Human immunodeficiency virus 1; test: Concentration required to inhibit the viral (HIV-1 IIIB strain) cytopathic effect by 50% in MT-4 cells.; format: functional, organism-based; details: Human immunodeficiency virus 1, MT4
Procedure, shortened: (§1)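 Virus-infected MT-4 cells cultured with serial compound dilutions; viability measured 5 days after infection by MTT tetrazolium colorimetric read-out. The value is the concentration protecting 50% of cells from viral cytopathic effect. Averages ± SD from at least two independent experiments. HIV-2 and SIV stocks came from infected MT-4 culture supernatants.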

[3] = tested on: Human immunodeficiency virus 1; test: Concentration required to inhibit the viral (HIV-1 NL4.3 strain) cytopathic effect by 50% in MT-4 cells.; format: functional, organism-based; details: Human immunodeficiency virus 1, MT4; procedure, shortened: as §1
[4] = tested on: Human immunodeficiency virus 2; test: Concentration required to inhibit the viral (HIV-2 ROD) cytopathic effect by 50% in MT-4 cells.; format: functional, organism-based, MT4; procedure, shortened: as §1
[5] = tested on: Simian immunodeficiency virus; test: Concentration required to inhibit the viral (SIV mac251) cytopathic effect by 50% in MT-4 cells.; format: functional, organism-based, MT4; procedure, shortened: as §1
[6] = tested on: Human immunodeficiency virus 1; test: Concentration required to inhibit the viral (HIV-1 NNRTI resistant strain) cytopathic effect by 50% in MT-4 cells.; format: functional, organism-based; details: Human immunodeficiency virus 1, MT4
Procedure, shortened: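 MT-4 cells infected with HIV-1(III_B)-derived strain S0561945 (K103N + Y181C RT mutations, NNRTI-resistant). Cultured with varying compound concentrations; viability read on day 5 post-infection by MTT tetrazolium colorimetry. Value is the concentration giving 50% protection against virus-induced cytopathic effect. Cytotoxicity measured in parallel on mock-infected cells at day 5. Averages ± SD from at least two independent experiments.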

[7] = Human immunodeficiency virus 2, MT4
[8] = Simian immunodeficiency virus, mac251, MT4

Row | Structure (SMILES) | CC50 ([1]; Homo sapiens, MT4) [µM] | IC50 [2] [µM] | IC50 [3] [µM] | IC50 [4, 7] [µM] | IC50 [5, 8] [µM] | IC50 [6] [µM] | CC50 [1] [µM] | IC50 ([4]; mt4) [µM] | IC50 ([5]; mt4) [µM]
1 | COC(=O)c1c(C)ncn1Nc1cccc(Cl)c1 | 107 | > 107 | > 107 | > 107 | > 107 | – | – | – | –
2 | CC1N=C(S)N(Nc2cccc([N+](=O)[O-])c2)C1c1ccccc1 (centres undefined) | 48.3 | 7.29 | 11.2 | > 48.3 | 7.54 | 42.2 | – | – | –
3 | Cc1nc(S)n(Nc2cccc(Cl)c2)c1-c1cccc(Br)c1 | 44 | 8.54 | 5.6 | 10.5 | 1.75 | 3 | – | – | –
4 | Cc1nc(S)n(Nc2cccc(Cl)c2)c1-c1ccc(Br)cc1 | 33.2 | > 33.2 | > 33.2 | > 33.2 | > 33.2 | – | – | – | –
5 | CC1N=C(S)N(Nc2cccc(Cl)c2)C1c1cccc(C(N)=O)c1 (centres undefined) | 42.2 | > 42.2 | > 42.2 | > 42.2 | > 42.2 | – | – | – | –
6 | COC(=O)c1cccc(C2C(C)N=C(S)N2Nc2cccc(Cl)c2)c1 (centres undefined) | 67.4 | > 67.4 | > 67.4 | > 67.4 | > 67.4 | – | – | – | –
7 | Cc1cccc(Nn2cnc(C)c2-c2cccc(C(N)=O)c2)c1 | 162 | > 162 | > 162 | > 162 | > 162 | – | – | – | –
8 | Cc1ncn(Nc2cccc(Cl)c2)c1-c1cccc(C(N)=O)c1 | 260 | > 260 | > 260 | > 260 | > 260 | – | – | – | –
9 | CC1N=C(S)N(Nc2ccccc2)C1c1ccccc1 (centres undefined) | 191 | > 191 | > 191 | > 191 | > 191 | – | – | – | –
10 | COC(=O)C1C(C)N=C(S)N1Nc1cccc(Cl)c1 (centres undefined) | 190 | > 190 | > 190 | > 190 | > 190 | – | – | – | –
11 | CC1N=C(S)N(Nc2ccccc2)C1C (centres undefined) | 181 | > 181 | > 181 | > 181 | > 181 | – | – | – | –
12 | CCc1ncn(Nc2cccc(C)c2)c1-c1ccccc1 | 27.9 | > 27.9 | > 27.9 | > 27.9 | > 27.9 | – | – | – | –
13 | COC(=O)c1cccc(-c2c(C)ncn2Nc2cccc(Cl)c2)c1 | 33.1 | > 33.1 | > 33.1 | > 33.1 | > 33.1 | – | – | – | –
14 | Cc1ncn(Nc2cccc(Cl)c2)c1-c1cccc(C(=O)O)c1 | 161 | > 161 | > 161 | > 161 | > 161 | – | – | – | –
15 | Cc1cccc(NN2C(S)=NC(C)C2c2cccc(C#N)c2)c1 (centres undefined) | 45.6 | > 45.6 | > 45.6 | > 45.6 | > 45.6 | – | – | – | –
16 | CC1N=C(S)N(Nc2cccc(Cl)c2)C1c1cccc(C(=O)O)c1 (centres undefined) | 120 | > 120 | > 120 | > 120 | > 120 | – | – | – | –
17 | CSc1nc(C)c(-c2ccccc2)n1Nc1cccc(Cl)c1 | 42.1 | > 42.1 | > 42.1 | > 42.1 | > 42.1 | – | – | – | –
18 | Cc1ncn(Nc2ccccc2)c1C | 351 | > 351 | > 351 | > 351 | > 351 | – | – | – | –
19 | CCc1ccc(NN2C(S)=NC(C)C2c2ccccc2)cc1 (centres undefined) | 34.5 | > 34.5 | > 34.5 | > 34.5 | > 34.5 | – | – | – | –

Row | Structure (SMILES) | CC50 ([1]; Homo sapiens, MT4) [µM] | IC50 [2] [µM] | IC50 [3] [µM] | IC50 [4, 7] [µM] | IC50 [5, 8] [µM] | IC50 [6] [µM] | CC50 [1] [µM] | IC50 ([4]; mt4) [µM] | IC50 ([5]; mt4) [µM]
20 | COc1cccc(Nn2cnc(C)c2-c2ccccc2)c1 | 34.4 | > 34.4 | > 34.4 | > 34.4 | > 34.4 | – | – | – | –
21 | COC(=O)C1N=C(S)N(Nc2cccc(Cl)c2)C1C (centres undefined) | 48.8 | > 48.8 | > 48.8 | > 48.8 | > 48.8 | – | – | – | –
22 | Cc1ncn(Nc2cccc(Cl)c2)c1C | – | – | – | – | – | – | 214 | > 214 | > 214
23 | Cc1nc(S)n(Nc2ccc(Cl)cc2)c1-c1ccccc1 | 134 | > 134 | > 134 | > 134 | > 134 | – | – | – | –
24 | CC1N=C(S)N(Nc2cccc(Cl)c2)C1C(=O)O (centres undefined) | 266 | > 266 | > 266 | > 266 | > 266 | – | – | – | –
25 | Cc1cccc(Nn2cnc(C)c2-c2cccc(C#N)c2)c1 | 44.7 | > 44.7 | > 44.7 | > 44.7 | > 44.7 | – | – | – | –
26 | Cc1nc(S)n(Nc2ccc(F)cc2)c1-c1ccccc1 | 220 | > 220 | > 220 | > 220 | > 220 | – | – | – | –
27 | Cc1cccc(NN2C(S)=NC(C)C2c2cccc(C(=O)O)c2)c1 (centres undefined) | 187 | > 187 | > 187 | > 187 | > 187 | – | – | – | –
28 | Cc1cccc(NN2C(S)=NC(C)C2C)c1 (centres undefined) | 360 | > 360 | > 360 | > 360 | > 360 | – | – | – | –
29 | Clc1cccc(Nn2cnc3c2CCCC3)c1 | – | – | – | – | – | – | 67.3 | > 67.3 | > 67.3
30 | Cc1ncn(Nc2ccccc2)c1-c1ccccc1 | 52.2 | – | – | > 52.2 | > 52.2 | – | – | – | –
31 | CC1N=C(S)N(Nc2cccc(Cl)c2)C1C (centres undefined) | 259 | > 259 | > 259 | > 259 | > 259 | – | – | – | –
32 | Cc1c(-c2ccccc2)nc(S)n1Nc1cccc(Cl)c1 | 50 | > 50 | > 50 | > 50 | > 50 | – | – | – | –
33 | Cc1cccc(Nn2cnc(C)c2C)c1 | 312 | > 312 | > 312 | > 312 | > 312 | – | – | – | –
34 | SC1=NC2CCCCC2N1Nc1cccc(Cl)c1 (centres undefined) | 126 | > 126 | > 126 | > 126 | > 126 | – | – | – | –
35 | CC1N=C(S)N(Nc2cc(Cl)ccc2Cl)C1c1ccccc1 (centres undefined) | 147 | > 147 | > 147 | > 147 | > 147 | – | – | – | –
36 | CSc1ccc(NN2C(S)=NC(C)C2c2ccccc2)cc1 (centres undefined) | 53 | > 53 | > 53 | > 53 | > 53 | – | – | – | –
37 | Cc1nc(SCc2ccccc2)n(Nc2cccc(Cl)c2)c1-c1ccccc1 | 39.7 | > 39.7 | > 39.7 | > 39.7 | > 39.7 | – | – | – | –
38 | Cc1cc(C)cc(Nn2cnc(C)c2-c2ccccc2)c1 | 20.4 | – | – | > 20.4 | > 20.4 | – | – | – | –
